Calls of active or inactive are those of the source. The rule behind the calls is not given here.
Legend:
[1] = test system: ZR-75-1; assay: Anticancer activity against human ZR-75-1 cells by SRB method; assay type: functional
Method in brief: (§1)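 Growth inhibition over a panel of human cancer lines (lung, ovarian, oral, colon, prostate, cervix, breast). Value is the 50% growth-inhibition concentration, reported as the mean ± standard error of the mean of three determinations.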

[2] = test system: MCF7; assay: Anticancer activity against human MCF7 cells by SRB method; assay type: functional; method in brief: as §1
[3] = test system: HOP-62; assay: Anticancer activity against human HOP62 cells by SRB method; assay type: functional; method in brief: as §1
[4] = Anticancer activity against human Gurav cells by SRB method; assay type: functional; method in brief: as §1
[5] = test system: A549; assay: Anticancer activity against human A549 cells by SRB method; assay type: functional; method in brief: as §1
[6] = test system: A2780; assay: Anticancer activity against human A2780 cells by SRB method; assay type: functional; method in brief: as §1
[7] = Anticancer activity against human DWD cells by SRB method; assay type: functional; method in brief: as §1
[8] = test system: COLO 205; assay: Anticancer activity against human COLO205 cells by SRB method; assay type: functional; method in brief: as §1
[9] = test system: PC-3; assay: Anticancer activity against human PC3 cells by SRB method; assay type: functional; method in brief: as §1
[10] = test system: MCF7; assay: Cytotoxicity against human MCF7 cells assessed as reduction in cell viability at 2 uM after 24 hrs by MTT assay; assay type: functional, cell-based
[11] = test system: MCF7; assay: Cell cycle arrest in human MCF7 cells assessed as accumulation at G0/G1 phase at 4 uM after 24 hrs using propidium iodide staining based flow cytometric analysis; assay type: functional
Method in brief: (§2)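 MCF-7 cells were seeded at 5 × 10^5 per 60 mm dish and grown for 24 h, then exposed to 4 µM compound for 24 h. Cells were trypsinized, fixed in ice-cold 70% ethanol at 4 °C for 30 min and treated with 1 mg/ml RNase at 37 °C for 30 min. They were stained with propidium iodide/citrate/Triton X-100, and DNA content was read on 20,000 events by flow cytometry. Three independent repeats.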

[12] = test system: MCF7; assay: Cell cycle arrest in human MCF7 cells assessed as accumulation at G0 phase at 10 uM after 24 hrs using propidium iodide staining based flow cytometric analysis (reference value: 1.27 +/- 0.08 %); assay type: functional
[13] = test system: MCF7; assay: Cell cycle arrest in human MCF7 cells assessed as accumulation at G1 phase at 10 uM after 24 hrs using propidium iodide staining based flow cytometric analysis (reference value: 47.64 +/- 1.49 %); assay type: functional
[14] = test system: MCF7; assay: Cell cycle arrest in human MCF7 cells assessed as accumulation at S phase at 10 uM after 24 hrs using propidium iodide staining based flow cytometric analysis (reference value: 12.92 +/- 1 %); assay type: functional
[15] = test system: MCF7; assay: Cell cycle arrest in human MCF7 cells assessed as accumulation at G2/M phase at 10 uM after 24 hrs using propidium iodide staining based flow cytometric analysis (reference value: 38.15 +/- 1.068 %); assay type: functional
[16] = test system: MCF7; assay: Induction of cell cycle arrest at G1 phase in human MCF7 cells at 4 uM after 24 hrs using propidium iodide staining based flow cytometric analysis; assay type: functional; method in brief: as §2
[17] = test system: MCF7; assay: Downregulation of cyclin D1 protein expression in human MCF7 cells at 4 uM after 24 hrs by Western blot analysis; assay type: functional, cell-based
Method in brief: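 MCF-7 cells at 80% confluency were treated with 4 µM compound for 24 h. Cells were lysed in RIPA buffer with protease inhibitors and protein was quantified by Bradford. 50 µg per lane was run on 12% SDS-PAGE and transferred to PVDF. Blots were probed overnight at 4 °C with rabbit polyclonal anti-cyclin D1, with β-actin as loading control, and detected by chemiluminescence.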

[18] = target: G1/S-specific cyclin-D1 (Homo sapiens) (UniProt P24385); assay: Down regulation of Cyclin D1 promoter activity expressed in human MCF7 cells co-transfected with luciferase gene at 4 uM after 24 hrs by luciferase reporter gene assay; assay type: cell-based
G1/S-specific cyclin-D1 (Homo sapiens), sequence (P24385 whole entry): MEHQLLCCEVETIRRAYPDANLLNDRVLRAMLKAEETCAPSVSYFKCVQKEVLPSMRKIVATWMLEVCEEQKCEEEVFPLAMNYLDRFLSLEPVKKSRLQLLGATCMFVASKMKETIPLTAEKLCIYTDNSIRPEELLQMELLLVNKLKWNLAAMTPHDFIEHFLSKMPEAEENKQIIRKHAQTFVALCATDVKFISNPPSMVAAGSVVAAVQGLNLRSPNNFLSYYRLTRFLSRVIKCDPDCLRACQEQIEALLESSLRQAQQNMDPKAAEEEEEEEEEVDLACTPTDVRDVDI
Method in brief: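 MCF-7 cells were transfected for 24 h with the cyclin D1 promoter (−1745) luciferase construct, which contains an NF-kB site. Cells were then treated with 4 µM compound (final) for a further 24 h, and lysate luciferase was measured by luminometer. Untransfected cells served as negative control and transfected untreated cells as control.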

[19] = Down regulation of NF-kappaB activity expressed in human MCF7 cells transfected with NF-kB SEAP plasmid at 4 uM after 24 hrs by chemiluminescence-based luminometric analysis; assay type: cell-based
Method in brief: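 MCF-7 cells were transiently transfected with the NF-kB SEAP plasmid using lipofectamine 2000. After 24 h, cells were treated with 4 µM compound for 24 h. Lysates were assayed with a chemiluminescent reagent and read by luminometry and by 30 min X-ray film exposure. Transfected untreated cells served as control.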

[20] = test system: MCF7; assay: Induction of apoptosis in human MCF7 cells assessed as down regulation of Bcl2 expression at 4 uM after 24 hrs by ELISA; assay type: functional, cell-based
Method in brief: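 MCF-7 cells were treated with 4 µM compound for 24 h. Lysates were added to Bcl2 antibody-coated wells, followed by biotinylated anti-human Bcl2 monoclonal antibody, and bound Bcl2 was detected with streptavidin-HRP (sandwich ELISA).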

[21] = test system: MCF7; assay: Induction of apoptosis in human MCF7 cells assessed as down regulation of Bcl-xL expression at 4 uM after 24 hrs by Western blot
[22] = test system: KB; assay: Anticancer activity against human KB cells by SRB method; assay type: functional; method in brief: as §1
[23] = test system: SiHa; assay: Anticancer activity against human SiHa cells by SRB method; assay type: functional; method in brief: as §1
[24] = test system: MCF7; assay: Cytotoxicity against human MCF7 cells assessed as reduction in cell viability at 4 uM after 24 hrs by MTT assay; assay type: functional, cell-based
Method in brief: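 MCF-7 cells were seeded at 10,000 per well and left overnight, then treated with 4 µM compound for 24 h. MTT was added for 2 h at 37 °C, formazan was solubilized in extraction buffer, and OD was read at 570 nm. Untreated cells served as control. Three independent experiments, SD.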

Structure (SMILES)	GI50 [2]	GI50 [5]	GI50 [6]	GI50 [8]	GI50 [9]	Activity [18]	GI50 [22]	GI50 [1]	GI50 [3]	GI50 [4]	GI50 [7]	Activity [10]	Activity [11]	Activity [12]	Activity [13]	Activity [14]	Activity [15]	Activity [16]	Activity [17]	GI50 [23]	also measured
COc1cc2c(cc1OC)C(=O)N1C[C@@H](n3cc(COc4ccc(/C=C/C(=O)c5ccccc5O)cc4OC)nn3)C[C@H]1C=N2	2.35 µM	2.78 µM	0.15 µM	0.11 µM	2.23 µM	–	–	–	–	2.51 µM	2.7 µM	inactive	55.24%	5.19%	50.9%	8.71%	35.19%	Active	–	–	–
COc1cc(/C=C/C(=O)c2ccc(O)cc2)ccc1OCCCn1cc(COc2cc3c(cc2OC)C(=O)N2CCC[C@H]2C=N3)nn1	0.16 µM	0.15 µM	0.12 µM	–	0.16 µM	Active	2.03 µM	0.17 µM	0.17 µM	0.13 µM	0.12 µM	inactive	87.7%	13.67%	72.51%	6.48%	7.33%	Active	Active	0.18 µM	Activity [24]: Active; Activity [19]: Active; Activity [20]: Active; Activity [21]: Active
COc1cc2c(cc1OCc1ccccc1)N=C[C@@H]1C[C@H](n3cc(COc4ccc(/C=C/C(=O)c5ccccc5O)cc4OC)nn3)CN1C2=O	–	–	–	–	–	–	–	–	–	–	–	inactive	59.79%	5.21%	54.61%	6.65%	32.06%	Active	–	–	–
COc1cc(/C=C/C(=O)c2ccc(O)cc2)ccc1OCCCCn1cc(COc2cc3c(cc2OC)C(=O)N2CCC[C@H]2C=N3)nn1	0.16 µM	< 0.15 µM	0.11 µM	0.11 µM	0.15 µM	–	0.16 µM	0.16 µM	0.19 µM	0.13 µM	< 0.16 µM	–	–	–	–	–	–	–	–	2.52 µM	–
COc1cc2c(cc1O)N=C[C@@H]1CCCN1C2=O	0.17 µM	0.16 µM	0.14 µM	0.11 µM	0.2 µM	Active	0.17 µM	–	0.15 µM	0.16 µM	–	–	71.1%	7.62%	61.81%	9.67%	20.89%	–	Active	0.17 µM	Activity [24]: Active; Activity [19]: Active; Activity [20]: Active; Activity [21]: Active
COc1ccc(/C=C/C(=O)c2ccc(O)cc2)cc1O	–	–	–	–	–	–	–	–	–	–	–	–	64.11%	10.15%	51.61%	6.55%	31.5%	–	–	–	Activity [24]: Active
COc1cccc2c1C(=O)c1c(O)c3c(c(O)c1C2=O)C[C@@](O)(C(=O)CO)C[C@@H]3O[C@H]1C[C@H](N)[C@H](O)[C@H](C)O1 [DOXORUBICIN]	0.17 µM	–	0.16 µM	0.14 µM	–	–	0.17 µM	–	0.14 µM	0.17 µM	0.1 µM	–	–	–	–	–	–	–	–	0.17 µM	–

Second part, led by results:

GI50 [2]	GI50 [5]	GI50 [6]	GI50 [8]	GI50 [9]	Activity [18]	GI50 [22]	Structure (SMILES)	GI50 [1]	GI50 [3]	GI50 [4]	GI50 [7]	Activity [10]	Activity [11]	Activity [12]	Activity [13]	Activity [14]	Activity [15]	Activity [16]	Activity [17]	GI50 [23]	also measured
0.18 µM	2.09 µM	0.15 µM	0.1 µM	0.19 µM	Active	–	COc1cc(/C=C/C(=O)c2cc(Cl)ccc2O)ccc1OCCCCCn1cc(COc2cc3c(cc2OC)C(=O)N2CCC[C@H]2C=N3)nn1	2.02 µM	2.28 µM	0.19 µM	2.3 µM	inactive	60.18%	10.75%	60.56%	7.28%	22.06%	Active	Active	–	Activity [19]: Active; Activity [20]: Active; Activity [21]: Active
2.1 µM	0.17 µM	0.14 µM	0.14 µM	2.04 µM	–	0.18 µM	COc1cc(/C=C/C(=O)c2ccccc2O)ccc1OCCCCCn1cc(COc2cc3c(cc2OC)C(=O)N2CCC[C@H]2C=N3)nn1	0.17 µM	2.56 µM	0.16 µM	2.3 µM	inactive	56.23%	7.81%	46.39%	9.89%	35.88%	Active	–	2.71 µM	–
0.14 µM	< 0.16 µM	0.1 µM	–	0.13 µM	Active	0.17 µM	COc1cc(/C=C/C(=O)c2ccccc2O)ccc1OCCCCn1cc(COc2cc3c(cc2OC)C(=O)N2CCC[C@H]2C=N3)nn1	0.15 µM	0.16 µM	0.12 µM	< 0.13 µM	inactive	89.1%	10.79%	77.47%	4.99%	7.07%	Active	Active	0.14 µM	Activity [24]: Active; Activity [19]: Active; Activity [20]: Active; Activity [21]: Active
2.4 µM	2.33 µM	0.17 µM	0.15 µM	2.48 µM	Active	2.19 µM	COc1cc(/C=C/C(=O)c2ccccc2O)ccc1OCCCn1cc(COc2cc3c(cc2OC)C(=O)N2CCC[C@H]2C=N3)nn1	2.2 µM	2.92 µM	2.31 µM	–	inactive	76.87%	12.06%	64.08%	9.52%	14.32%	Active	Active	–	Activity [24]: Active; Activity [19]: Active; Activity [20]: Active; Activity [21]: Active
0.16 µM	0.19 µM	0.13 µM	< 0.1 µM	0.16 µM	–	2.66 µM	COc1cc(/C=C/C(=O)c2cc(Cl)ccc2O)ccc1OCCCCn1cc(COc2cc3c(cc2OC)C(=O)N2CCC[C@H]2C=N3)nn1	0.19 µM	2.5 µM	1.66 µM	< 0.17 µM	inactive	61.38%	10.51%	50.63%	7.74%	31.07%	Active	–	–	–

Reference: ChEMBL document CHEMBL1821554, “Synthesis and anticancer activity of chalcone-pyrrolobenzodiazepine conjugates linked via 1,2,3-triazole ring side-armed with alkane spacers” (2011)
